Compound activity: PubChem BioAssay, several laboratories
Only some compounds are listed: those with a hit (about 2.2% of all), similar ones and a draw of the others.
IMP-1 inh = blocks Pseudomonas aeruginosa IMP-1 metallo-beta-lactamase; purified IMP-1, nitrocefin hydrolysis, epi-absorbance fluorescence; actives 0.45% (n = 290,000); AID 1556; inhibition, % at 5.6 µM;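 active = inhibition above the mean plus 3 SD of all compounds in the same screening run, cut at about 4.5% in these data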;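 note: 0% = IMP-1 with DMSO and 100% = DMSO wells lacking enzyme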
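System: Purified recombinant IMP-1 metallo-beta-lactamase enzyme | Measured by: Fluorescence quenching readout, ex 480/em 530 nm | Replication: Singlicate | Incubation: 15 min preincubation plus 25 min reaction at 25 °C | Evaluation: Percent inhibition from optical density relative to buffer-blank wells | Benchmarks: DMSO with and without IMP-1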
PHOSPHO1 block = inhibitors of human PHOSPHO1 phosphatase. Q8TCT1. recombinant PHOSPHO1, absorbance phosphatase assay. inhibition, % at 13.3 µM. actives 1.1% (n = 290,000); in the data active = inhibition above about 60%
Target sequence (Q8TCT1 whole entry, looked up): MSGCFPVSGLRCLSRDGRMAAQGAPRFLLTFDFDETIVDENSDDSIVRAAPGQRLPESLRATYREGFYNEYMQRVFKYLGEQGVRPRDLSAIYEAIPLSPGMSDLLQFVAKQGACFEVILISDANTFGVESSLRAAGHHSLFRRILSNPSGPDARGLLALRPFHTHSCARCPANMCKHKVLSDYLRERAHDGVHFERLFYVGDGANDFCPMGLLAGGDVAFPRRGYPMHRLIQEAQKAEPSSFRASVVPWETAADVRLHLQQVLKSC
Yeast superoxide = yeast age-related superoxide inhibition as caloric restriction mimetic; S. cerevisiae aged cells, superoxide DHE fluorescence; hits give low values; superoxide response (% of plate mean), % at 10 µM; actives 0.18% (n = 330,000); AID 2690;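 active = superoxide response under a set limit, about three screen SD below normal, cut at about 65% in these data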;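 note: yeast aged for seven days with compound at 30 °C before DHE staining; 100% = average MFI of all compound-treated wells on the plate with controls excluded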
PvdQ inh = P. aeruginosa PvdQ acylase inhibition; purified PvdQ acylase, fluorescence plate reader; inhibition, % at 10 µM; actives 0.063% (n = 340,000); AID 488965; in the data active = inhibition above about 30%, passing the limit was not always enough;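 note: 0% = vehicle neutral wells and 100% = reference inhibitor wells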
VIM-2 inhibitor = blocks Pseudomonas aeruginosa VIM-2 metallo-beta-lactamase. purified VIM-2, nitrocefin hydrolysis, epi-absorbance fluorescence. inhibition, % at 5.6 µM. actives 0.89% (n = 290,000);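 active = inhibition above the mean of all tested compounds plus 3 SD, cutoff set per screening run, cut at about 7.5% in these data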;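 note: red hydrolysis product quenches plate fluorescence so inhibitors raise well fluorescence; 0% = enzyme with DMSO and 100% = DMSO without enzyme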
* = called active by the depositor; nt = no result given.

SMILES	IMP-1 inh	PHOSPHO1 block	Yeast superoxide	PvdQ inh	VIM-2 inhibitor
CC(Nc1nc(N2CCN(S(C)(=O)=O)CC2)nc2ccccc12)c1ccccc1 (configuration not stated)	4.5*	15.9	101.1	-12.4	1.3
Cc1cc2oc(=O)cc(CN3CCCCC3)c2cc1O	-3.0	60.8*	93.7	2.6	-0.2
CCOC(=O)C1CCCN(C2=C(NS(=O)(=O)c3ccc(Br)cc3)C(=O)c3ccccc3C2=O)C1 (configuration not stated)	0.7	23.5	171.5	-14.0	8.2*
COCC(=O)OCC(=O)N1N=C(c2ccc(Cl)cc2)CC1c1ccco1 (configuration not stated)	-1.2	35.9	109.1	1.3	9.9*
CCOC(=O)c1cnc(-n2nc(C)cc2C)nc1N(C)C	-6.1	-9.4	96.1	-5.1	2.3
CNC(=O)c1c(NC(=O)c2cccc(C)c2)sc2c1CCC2	4.7*	23.9	114.6	-7.0	2.2
Cn1c(=O)n(C)c2cc(N3CCOCC3)c(NC(=O)c3cccc(Cl)c3)cc21	-2.0	22.2	121.0	-1.5	-1.9
CCCn1c(C(O)c2cccc(OC)c2)nc2ccccc21 (configuration not stated)	-3.1	49.9	nt	-4.2	-2.9
CCN(CC)C(=O)CSc1nnc(-c2ccccc2)n1-c1ccccc1	-4.5	81.6*	106.9	-16.3	-0.7
Cc1cccc(C(=O)Nc2sc3c(c2C(=O)O)CCC3)c1	0.1	28.1	121.3	-2.8	0.2
Oc1cccc(Nc2c3ccccc3nc3ccccc23)c1	-4.2	60.8*	67.7	-7.1	11.4*
Cc1ccc2c(c1)S(=O)(=O)N(C)C(c1ccccc1)=C2	nt	nt	nt	-6.5	nt
CN(CC(=O)Nc1cccc(S(=O)(=O)NC2=NCCC2)c1)Cc1ccccc1Cl	nt	nt	87.7	3.9	nt
CCCN=C1N(C)C[C@@H]2[C@@H]3C(=O)N(C)C(=O)[C@@H]3[C@](C)(C(=O)OC)N12	nt	nt	101.1	2.9	nt
CCN1CCN(Cc2c(O)ccc3c2O/C(=C\c2ccc(C)cc2)C3=O)CC1	2.4	-10.4	77.8	-6.5	8.8*
Nc1cccc2c1C(=O)N(C(=O)c1cccc(S(=O)(=O)N3CCCCCC3)c1)C2=O	-1.4	-2.1	92.3	4.8	-2.5
Cc1ccc(NC(=O)c2c(C)nc3sc(C(=O)NC4CCCC4)c(N)c3c2-c2ccco2)c(C)c1	-0.7	-7.9	119.0	-11.9	-2.2
COC(=O)C(C)Sc1ccc2nnc(-c3ccc(F)cc3)n2n1 (configuration not stated)	1.4	64.6*	85.5	2.0	0.1
c1cncc(Nc2c3ccccc3nc3ccccc23)c1	-1.4	nt	121.0	5.8	10.1*
COc1ccc(-c2c(C)nn3c(-c4ccccc4)cc(C)nc23)cc1	-3.7	44.8	84.5	-0.7	-3.2
CC(=O)Nc1csc2ccccc12	-2.9	19.2	94.6	-4.5	-3.0
CSCCC(NC(=O)C1CC1)c1nc2ccccc2[nH]1 (configuration not stated)	4.8*	10.7	114.2	-14.8	0.1
COc1cccc(NC(=O)CSc2nnnn2C2CCCCC2)c1	-2.0	18.4	nt	-2.1	-1.5
S=c1[nH]nc(-c2ccco2)n1/N=C/c1cccc(Cl)c1	-3.9	-12.5	97.0	-13.6	9.1*
COC(=O)[C@@]12CCCCN1[C@H](c1ccc(-c3ccc4c(c3)OCO4)cc1)[C@H]1C(=O)N(C)C(=O)[C@H]12	nt	nt	85.3	-6.0	nt
SMILES	IMP-1 inh	PHOSPHO1 block	Yeast superoxide	PvdQ inh	VIM-2 inhibitor
COc1ccc(OC)c(NC(=O)CSc2ccc3nnc(-c4ccccn4)n3n2)c1	-1.8	32.7	100.6	-13.3	-0.8
O=c1cc(CN2CCN(c3ccccc3F)CC2)c2cc3c(cc2o1)CCCC3	-2.5	7.8	86.9	-5.0	-2.6
CN(CCOc1ccccc1)CC(=O)Nc1ccc(Br)cc1F	-0.8	18.7	102.5	-8.2	-3.5
COc1ccc(Cn2c(=N)c(C(=O)NCC3CCCO3)cc3c(=O)n4ccccc4nc32)cc1 (configuration not stated)	-2.9	8.3	76.1	9.6	9.2*
CCOC(=O)/C(=N\Nc1cc(Cl)ccc1Cl)N1CCN(CC)CC1	2.2	9.1	96.1	-17.6	0.3
CC(C)NC(=O)C(=O)c1cn(C)c2ccccc12	-0.1	-3.0	104.9	-6.7	-0.9
Cc1ccc(NC(=O)COc2ccc(N(C)C(=O)C(C)(C)C)cc2)cc1S(=O)(=O)N1CCCCC1	nt	nt	93.5	-4.4	nt
Cc1nc2ccc(-c3ccccc3)cc2o1	-2.6	79.2*	111.6	-7.9	-1.0
COc1ccc(Nc2cc(C)nc3c(C)cccc23)cc1OC	-1.9	41.1	106.5	10.9	10.2*
Cc1c(C(=O)N/N=C/c2ccncc2)nnn1-c1nonc1N	nt	nt	nt	-18.9	nt
Cc1ccc(S(=O)(=O)NNC(=O)C(O)(c2ccccc2C)c2ccccc2C)cc1	-0.9	-15.9	113.4	-5.6	-4.4
CCOCCCNCc1ccc(OCC(=O)N2CCOCC2)c(OC)c1	0.4	60.0*	105.5	-12.6	2.2
NC(=O)c1c(NC(=O)c2ccc(S(=O)(=O)N3CCOCC3)cc2)sc2c1CCCCC2	1.0	-21.6	92.2	-12.8	1.3
Cc1ccc(-c2nnc3c4ccccc4c(C)nn23)cc1NC(=O)c1ccco1	-6.0	nt	nt	nt	1.4
CCN=C1S/C(=C\c2cc(OCC)c(O)cc2Br)C(=O)N1CC	-0.7	-1.0	104.8	3.3	7.8*
Cc1ccsc1/C=N/n1c(-c2ccco2)n[nH]c1=S	-0.6	62.0*	102.6	-3.6	1.6
O=C(CCn1c(=O)c2cccn2c2cccnc21)NCc1cccc(Cl)c1	21.5*	7.0	97.5	-8.7	-6.3
COc1ccc(N2C(=O)CC(N(CCc3ccccc3)C(=O)/C=C/C(=O)O)C2=O)cc1 (configuration not stated)	-3.6	64.2*	99.7	-10.0	-2.7
CNc1ncc(Cc2ccccc2)s1	40.1*	11.7	98.1	-3.1	-0.2
Cc1sc2nc3ccc(NCc4ccco4)nn3c(=O)c2c1C	6.2*	31.4	99.6	-10.0	3.8
COc1cccc(OC)c1C(=O)Nc1cccc2c1CCCC2	0.2	-7.8	98.4	-16.3	-0.7
Cc1ccc(N=Cc2sc(O)c3ccccc23)c(C)c1	27.6*	9.7	96.2	-17.3	4.0
